The record followed here is publication PMC11585990 (Drug Design, Development and Therapy, 2024).

Data set [1] has as its target HDAC2 (Homo sapiens, UniProt Q92769). The experiment in a line: In vitro HDAC2 inhibition assay. Format: biochemical. The following applies: recombinant human HDAC2, Boc-Lys(acetyl)-AMC.
Data set [2] can be described thus: In vivo antitumor assay, body weight of mice. On the set-up: species or system nu/nu mice. To be noted: NTERA-2 cL.D1 xenograft, nude mice, 10 mg/kg daily intraperitoneal, 15 days. The procedure, abridged: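 Male nu/nu mice aged 4–6 weeks received subcutaneous NTERA-2 cL.D1 cells (1×10⁷ in PBS). Once tumors reached 90–120 mm³, mice were randomized into four groups: vehicle, two reference inhibitors, or test compound, each at 10 mg/kg by daily intraperitoneal injection. Body weight and caliper tumor volume were recorded every 3 days for 15 days. n = 6 per group; mean ± SD.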

Data set [3] concerns the target ATM (Homo sapiens, UniProt Q13315). The experiment in a line: In vitro ATM inhibition assay. Format: biochemical. The following applies: recombinant human ATM, p53 substrate, HTRF. A general note: TR-FRET usually uses a lanthanide donor and a delayed reading to cut background.

Chain of ATM (Q13315 whole entry): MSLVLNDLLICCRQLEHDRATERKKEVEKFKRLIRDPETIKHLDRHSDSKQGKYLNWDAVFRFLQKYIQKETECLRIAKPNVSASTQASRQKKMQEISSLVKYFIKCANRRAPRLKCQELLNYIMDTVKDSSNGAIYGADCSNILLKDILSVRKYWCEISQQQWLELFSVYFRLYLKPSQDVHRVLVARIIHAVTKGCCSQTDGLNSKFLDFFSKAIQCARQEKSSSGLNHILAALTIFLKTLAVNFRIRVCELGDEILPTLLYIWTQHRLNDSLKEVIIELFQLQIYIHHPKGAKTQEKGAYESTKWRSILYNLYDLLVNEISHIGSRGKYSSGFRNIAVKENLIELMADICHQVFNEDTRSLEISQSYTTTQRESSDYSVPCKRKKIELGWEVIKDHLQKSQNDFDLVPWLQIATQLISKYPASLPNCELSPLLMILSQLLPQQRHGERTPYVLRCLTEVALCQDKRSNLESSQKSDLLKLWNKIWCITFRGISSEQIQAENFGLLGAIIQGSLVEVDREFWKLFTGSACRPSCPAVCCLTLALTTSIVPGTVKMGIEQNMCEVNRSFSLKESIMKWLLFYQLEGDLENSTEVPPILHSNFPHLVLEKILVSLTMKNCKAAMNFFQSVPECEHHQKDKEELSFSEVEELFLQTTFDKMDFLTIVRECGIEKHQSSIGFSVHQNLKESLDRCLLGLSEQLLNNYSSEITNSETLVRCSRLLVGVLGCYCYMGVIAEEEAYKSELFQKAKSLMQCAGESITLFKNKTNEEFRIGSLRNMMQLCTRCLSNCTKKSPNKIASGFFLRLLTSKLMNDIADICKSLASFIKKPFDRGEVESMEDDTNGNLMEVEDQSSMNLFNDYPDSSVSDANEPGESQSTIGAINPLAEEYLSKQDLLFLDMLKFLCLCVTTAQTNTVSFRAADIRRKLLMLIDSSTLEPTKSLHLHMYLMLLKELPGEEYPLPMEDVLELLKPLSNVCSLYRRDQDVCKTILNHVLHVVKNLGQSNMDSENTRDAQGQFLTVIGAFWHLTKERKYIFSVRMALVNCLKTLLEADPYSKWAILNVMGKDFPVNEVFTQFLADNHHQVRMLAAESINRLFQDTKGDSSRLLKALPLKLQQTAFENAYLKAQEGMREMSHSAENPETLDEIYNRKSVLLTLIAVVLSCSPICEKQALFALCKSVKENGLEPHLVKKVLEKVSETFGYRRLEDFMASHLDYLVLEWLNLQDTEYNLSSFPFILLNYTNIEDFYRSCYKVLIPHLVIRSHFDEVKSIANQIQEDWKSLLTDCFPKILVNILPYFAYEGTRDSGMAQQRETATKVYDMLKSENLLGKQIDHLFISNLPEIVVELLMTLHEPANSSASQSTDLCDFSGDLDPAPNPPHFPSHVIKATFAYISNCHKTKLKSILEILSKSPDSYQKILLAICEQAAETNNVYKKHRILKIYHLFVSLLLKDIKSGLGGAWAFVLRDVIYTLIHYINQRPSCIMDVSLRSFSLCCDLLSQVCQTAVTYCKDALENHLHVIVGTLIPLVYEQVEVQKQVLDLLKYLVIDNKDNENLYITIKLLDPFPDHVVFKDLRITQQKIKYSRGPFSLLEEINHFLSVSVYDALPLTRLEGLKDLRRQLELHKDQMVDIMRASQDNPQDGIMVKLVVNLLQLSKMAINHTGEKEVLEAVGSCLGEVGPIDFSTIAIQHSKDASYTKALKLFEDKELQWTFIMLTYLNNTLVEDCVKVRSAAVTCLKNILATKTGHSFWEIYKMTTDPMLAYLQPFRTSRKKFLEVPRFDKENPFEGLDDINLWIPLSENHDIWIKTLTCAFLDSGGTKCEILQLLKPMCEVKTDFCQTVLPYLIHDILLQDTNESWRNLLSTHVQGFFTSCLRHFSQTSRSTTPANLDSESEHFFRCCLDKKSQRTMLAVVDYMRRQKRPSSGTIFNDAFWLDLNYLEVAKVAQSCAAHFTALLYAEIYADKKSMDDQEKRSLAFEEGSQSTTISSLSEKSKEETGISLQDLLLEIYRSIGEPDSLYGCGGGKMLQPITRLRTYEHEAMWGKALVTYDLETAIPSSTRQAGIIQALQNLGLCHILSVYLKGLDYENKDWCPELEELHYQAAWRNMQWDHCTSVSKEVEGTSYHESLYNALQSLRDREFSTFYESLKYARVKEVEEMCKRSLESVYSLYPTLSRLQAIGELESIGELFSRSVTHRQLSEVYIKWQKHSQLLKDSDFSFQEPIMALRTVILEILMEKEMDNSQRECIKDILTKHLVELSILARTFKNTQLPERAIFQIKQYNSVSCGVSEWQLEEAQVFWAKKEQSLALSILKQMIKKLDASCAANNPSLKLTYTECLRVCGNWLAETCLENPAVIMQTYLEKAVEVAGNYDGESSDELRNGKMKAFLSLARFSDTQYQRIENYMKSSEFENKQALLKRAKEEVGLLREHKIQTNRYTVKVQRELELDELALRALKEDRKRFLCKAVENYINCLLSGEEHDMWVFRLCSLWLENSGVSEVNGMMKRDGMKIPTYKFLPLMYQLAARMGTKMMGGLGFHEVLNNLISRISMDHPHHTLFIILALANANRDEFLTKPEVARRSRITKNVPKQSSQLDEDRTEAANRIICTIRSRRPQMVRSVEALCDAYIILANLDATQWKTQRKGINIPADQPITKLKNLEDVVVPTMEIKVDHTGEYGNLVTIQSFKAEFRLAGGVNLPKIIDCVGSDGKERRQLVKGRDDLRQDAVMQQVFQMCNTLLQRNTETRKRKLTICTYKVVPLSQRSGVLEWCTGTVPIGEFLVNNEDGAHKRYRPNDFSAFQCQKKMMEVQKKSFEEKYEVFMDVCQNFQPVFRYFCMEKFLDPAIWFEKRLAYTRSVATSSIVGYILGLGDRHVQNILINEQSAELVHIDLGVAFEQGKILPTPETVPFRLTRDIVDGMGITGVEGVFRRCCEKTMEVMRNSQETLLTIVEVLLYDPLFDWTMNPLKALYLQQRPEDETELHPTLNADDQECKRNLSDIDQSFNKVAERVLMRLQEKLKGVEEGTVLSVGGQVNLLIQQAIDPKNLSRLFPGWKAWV
Chain of HDAC2 (Q92769 whole entry): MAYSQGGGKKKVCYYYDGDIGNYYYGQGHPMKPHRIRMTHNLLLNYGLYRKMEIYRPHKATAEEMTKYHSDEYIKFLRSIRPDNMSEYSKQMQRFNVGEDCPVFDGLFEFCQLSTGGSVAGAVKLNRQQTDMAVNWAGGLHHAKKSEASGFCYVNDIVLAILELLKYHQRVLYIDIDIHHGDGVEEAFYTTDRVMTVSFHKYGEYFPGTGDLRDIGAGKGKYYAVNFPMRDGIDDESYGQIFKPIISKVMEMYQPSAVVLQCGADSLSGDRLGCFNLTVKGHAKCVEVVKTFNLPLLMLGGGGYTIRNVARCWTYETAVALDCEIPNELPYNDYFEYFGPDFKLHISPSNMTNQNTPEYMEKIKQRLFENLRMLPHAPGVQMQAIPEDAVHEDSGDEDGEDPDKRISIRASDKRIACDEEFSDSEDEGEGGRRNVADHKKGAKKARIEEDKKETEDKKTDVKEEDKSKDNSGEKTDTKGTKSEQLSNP

For the compound `COc1cc2ncc3c(c2cc1-c1cn(C)nc1C)n(-c1c(F)cncc1OC)c(=O)n3C` [Lartesertib], the figures for the “HDAC2 (IC50, nM)” value in data set [1] and in data set [1] (listed as lartesertib) were “no inhibition” and “no inhibitory effect”, respectively.
For `O=C(CCCCCCC(=O)Nc1ccccc1)NO` [Vorinostat], in data set [2], the “body weight of mice” value is listed as “slight decrease”. Further, the figures for the “ATM (IC50, nM)” value in data set [3] and in data set [3] (listed as vorinostat) were “no inhibition” and “did not affect”, respectively.
